Assay results reported in ChEMBL document CHEMBL1139333, “Search for new pharmacophores for antimalarial activity. Part I: synthesis and antimalarial activity of new 2-methyl-6-ureido-4-quinolinamides” (Bioorg Med Chem, 2009).
≈ marks a conversion by molar mass, not a printed value.

Experiments:
Plasmodium yoelii [1] = test: Antimalarial activity as parasitaemia after 28 days against chloroquine-resistant Plasmodium yoelii N67 infected Swiss mice (Mus musculus) at 50 mg/kg peroral dose over 7 days; assay type: functional; details: route oral
Plasmodium yoelii [2] = test: Antimalarial activity as parasitaemia after 28 days against chloroquine-resistant Plasmodium yoelii N67 infected Swiss mice (Mus musculus) at 50 mg/kg peroral dose over 4 days; assay type: functional; details: route oral
Procedure, shortened: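 Swiss mice (25 g, either sex, n=5) infected on day 0 with 1 × 10⁶ P. yoelii N67 chloroquine-resistant parasitized cells. Test compounds were given orally as an aqueous suspension at 50 mg/kg from day 0 to 3; vehicle controls were run alongside. Parasitaemia was counted on tail-vein thin smears on days 4, 7, 14, 21 and 28, or until death.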

Plasmodium falciparum [3] = test: Antimalarial activity against chloroquine-sensitive Plasmodium falciparum 3D7 infected erythrocytes after 72 hrs by MSF assay; details: 3D7, 72 h
Plasmodium falciparum [4] = test: Antimalarial effect as schizonticidal activity against chloroquine-sensitive Plasmodium falciparum 3D7 after 40 hrs; details: 3D7, 40 h
[5] = Selectivity index, ratio of CC50 for african green monkey (Cercopithecus aethiops) Vero cells to IC50 for Plasmodium falciparum 3D7; assay type: functional

Row | Structure (SMILES) | Activity (Plasmodium yoelii [1]) | Activity (Plasmodium yoelii [2]) | IC50 (Plasmodium falciparum [3]) | MIC (Plasmodium falciparum [4]) | Selectivity Index [5]
1 | Cc1cc(NC(=O)CN2CCN(C)CC2)c2cc(NC(=O)Nc3cccc(C(F)(F)F)c3)ccc2n1 | 21.9% | 2.5% | 0.0008 mg/L (≈ 0.0016 µM) | 0.25 mg/L (≈ 0.499 µM) | 2594.9
2 | Cc1cc(NC(=O)CN2CCCCC2)c2cc(NC(=O)Nc3cccc(C(F)(F)F)c3)ccc2n1 |  |  | 0.0335 mg/L (≈ 0.069 µM) | 0.25 mg/L (≈ 0.515 µM) | 214.3
3 | Cc1cc(NC(=O)c2cccc(Cl)c2)c2cc(NC(=O)Nc3cccc(Cl)c3C)ccc2n1 |  |  | 0.034 mg/L (≈ 0.0709 µM) | 1 mg/L (≈ 2.09 µM) | 184.5
4 | Cc1cc(NC(=O)c2ccco2)c2cc(NC(=O)Nc3ccc(Cl)c(C(F)(F)F)c3)ccc2n1 |  |  | 0.0099 mg/L (≈ 0.0203 µM) |  | 713.3
5 | Cc1cc(NC(=O)CN2CCCCC2)c2cc(NC(=O)Nc3cc(Cl)cc(Cl)c3)ccc2n1 |  |  | 0.0288 mg/L (≈ 0.0592 µM) | 0.5 mg/L (≈ 1.03 µM) | 396.9
6 | Cc1cc(NC(=O)c2cccc(Cl)c2)c2cc(NC(=O)Nc3cccc(C(F)(F)F)c3)ccc2n1 |  |  | 0.0099 mg/L (≈ 0.0198 µM) |  | 6014.2
7 | Cc1cc(NC(=O)c2cccc(Cl)c2)c2cc(NC(=O)Nc3cc(Cl)cc(Cl)c3)ccc2n1 |  |  | 0.218 mg/L (≈ 0.436 µM) | 2 mg/L (≈ 4 µM) | 187.7
8 | CC(=O)c1cccc(NC(=O)Nc2ccc3nc(C)cc(NC(=O)CN4CCCCC4)c3c2)c1 |  |  |  |  | 214.4
9 | Cc1cc(NC(=O)c2cccc(Cl)c2)c2cc(NC(=O)Nc3ccc(F)c(Cl)c3)ccc2n1 | 15.5% | 3.76% | 0.0682 mg/L (≈ 0.141 µM) |  | 125.6
10 | CC(=O)c1ccc(NC(=O)Nc2ccc3nc(C)cc(NC(=O)c4ccccc4Cl)c3c2)cc1 | 5.98% | 3.03% |  | 2 mg/L (≈ 4.23 µM) | 
11 | CCN1CCN(CC(=O)Nc2cc(C)nc3ccc(NC(=O)Nc4ccc(C)c(Cl)c4)cc23)CC1 |  |  | 0.0035 mg/L (≈ 0.00707 µM) | 0.5 mg/L (≈ 1.01 µM) | 
12 | Cc1cc(NC(=O)CN2CCCCC2)c2cc(NC(=O)Nc3ccc(Cl)c(Cl)c3)ccc2n1 |  |  | 0.0758 mg/L (≈ 0.156 µM) | 0.25 mg/L (≈ 0.514 µM) | 524.2
13 | Cc1cc(NC(=O)CN2CCN(C)CC2)c2cc(NC(=O)Nc3ccc(Cl)cc3)ccc2n1 |  |  | 0.005 mg/L (≈ 0.0107 µM) | 0.5 mg/L (≈ 1.07 µM) | 
14 | Cc1cc(NC(=O)c2ccccc2Cl)c2cc(NC(=O)Nc3ccc(Cl)c(C(F)(F)F)c3)ccc2n1 |  |  | 0.0356 mg/L (≈ 0.0667 µM) |  | 270.9
15 | Cc1cc(NC(=O)c2ccco2)c2cc(NC(=O)Nc3ccc(Br)cc3)ccc2n1 |  |  | 0.0571 mg/L (≈ 0.123 µM) | 1 mg/L (≈ 2.15 µM) | 1547
16 | CC(=O)c1cccc(NC(=O)Nc2ccc3nc(C)cc(NC(=O)CN4CCN(C)CC4)c3c2)c1 |  |  | 0.146 mg/L (≈ 0.308 µM) | 0.5 mg/L (≈ 1.05 µM) | 524.5
17 | Cc1cc(NC(=O)c2ccccc2Cl)c2cc(NC(=O)Nc3ccc(Br)cc3)ccc2n1 | 8.8% | 1.9% |  | 2 mg/L (≈ 3.92 µM) | 
18 | Cc1cc(NC(=O)c2ccccc2Cl)c2cc(NC(=O)Nc3cc(Cl)cc(Cl)c3)ccc2n1 |  |  | 0.0217 mg/L (≈ 0.0434 µM) |  | 505
19 | Cc1cc(NC(=O)c2ccccc2)c2cc(NC(=O)Nc3ccc(Cl)c(C(F)(F)F)c3)ccc2n1 |  |  | 0.0194 mg/L (≈ 0.0389 µM) | 1 mg/L (≈ 2 µM) | 
20 | Cc1cc(NC(=O)c2ccccc2)c2cc(NC(=O)Nc3ccc(Cl)c(Cl)c3)ccc2n1 |  |  | 0.0109 mg/L (≈ 0.0234 µM) | 1 mg/L (≈ 2.15 µM) | 
21 | CC(=O)c1ccc(NC(=O)Nc2ccc3nc(C)cc(NC(=O)CN4CCN(C)CC4)c3c2)cc1 |  |  | 0.014 mg/L (≈ 0.0295 µM) | 1 mg/L (≈ 2.11 µM) | 
22 | CCN1CCN(CC(=O)Nc2cc(C)nc3ccc(NC(=O)Nc4cccc(C(F)(F)F)c4)cc23)CC1 |  |  | 0.028 mg/L (≈ 0.0544 µM) | 0.5 mg/L (≈ 0.972 µM) | 
23 | Cc1cc(NC(=O)CN2CCCCC2)c2cc(NC(=O)Nc3ccc(Cl)cc3)ccc2n1 |  |  | 0.023 mg/L (≈ 0.0509 µM) | 0.5 mg/L (≈ 1.11 µM) | 64.9
24 | Cc1cc(NC(=O)c2ccccc2)c2cc(NC(=O)Nc3cccc(C#N)c3)ccc2n1 |  |  |  | 10 mg/L (≈ 23.7 µM) | 
25 | Cc1cc(NC(=O)c2ccccc2Cl)c2cc(NC(=O)Nc3ccc(Cl)c(Cl)c3)ccc2n1 |  |  | 0.194 mg/L (≈ 0.389 µM) | 1 mg/L (≈ 2 µM) | 16.8
